# Screening data from PubChem.
# Most compounds without a hit are left out; they make up all but 4.9% or so of the library.
# APP 5'UTR act: activators of APP 5'UTR luciferase reporter, primary screen, SH-SY5Y cells. SH-SY5Y APP 5'UTR luciferase reporter, luminescence; zero percent = DMSO vehicle wells. hit rate 1% among 190,000. activation, % at 2 µM;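 active = activation above a set limit, based on mean plus 3 SD of controls, cut at about 140% in these data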
# STAT1 act-1: STAT1 signaling activators, primary screen, cell-based, HTS, luciferase reporter. hit rate 2.6% among 200,000. activation (% of control), % at 5.5 µM. AID 932, 2007. NIH 3T3 STAT1-luciferase reporter, IFN-gamma, luminescence; 100% = IFN-gamma alone, no compound;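 active = activation above the screen-wide mean activation plus 3 SD, cut at about 130% in these data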
# STAT1 inh: STAT1 signaling inhibitors, primary screen, cell-based, HTS, luciferase reporter; NIH 3T3 STAT1-luciferase reporter, IFN-gamma, luminescence; hit rate 0.35% among 200,000; inhibition, % at 5.5 µM;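 active = inhibition above a set limit, the mean inhibition across all tested compounds plus 3 SD, cut at about 34% in these data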
# STAT3 act-1: IL-6 driven STAT3 reporter potentiators, primary screen, U3A cells, luciferase, luminescence, MLSCN library. hit rate 0.91% among 190,000. activation (% of control), % at 5.6 µM. AID 871, 2007. IL-6 STAT3-luciferase reporter; 100% = signal with IL-6 EC80 alone;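 active = activation above the screen-wide mean of compound activation plus 3 SD, cut at about 130% in these data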
#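 Material: human U3A cells carrying STAT3-luciferase construct. Measured by: reporter luminescence signal. Timing: compound 1 h, then IL-6 6 h at 37 °C.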
# NF-kB expr up: activators of NF-kB expression in neurons, primary screen, cell-based, HTS | human neuronal cells, NF-kB reporter expression; active compounds read high | fold change at 12.5 µM | hit rate 1.6% among 190,000 | AID 1239, 2008; in the data active = fold change above about 3.3
# STAT3 inh: IL-6 driven STAT3 reporter inhibitors, primary screen, U3A cells, luciferase, luminescence, MLSCN library. IL-6 STAT3-luciferase reporter; host cell line lacks STAT1. inhibition, % at 5.5 µM. hit rate 0.89% among 190,000;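 active = inhibition above the mean inhibition across all screened compounds plus 3 SD, cut at about 44% in these data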
# STAT3 act-2: STAT3 reporter potentiators, retest of hits, confirmation, U3A cells, luciferase, luminescence | potentiation (% of control), % at 5.7 µM | IL-6 potentiation; U3A cells lack STAT1; 100 means same as IL-6 alone | hit rate 64% among 1,200 | AID 1267, 2008 | shares compounds with STAT3 act-1;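 active = percent activation of the STAT3 luciferase reporter above a set limit taken from the earlier primary screen, cut at about 130% in these data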
# NFkB act 2: NF-kB reporter activators in human cells, counter-screen for STAT3 activator project | shares compounds with STAT3 act-1 | NF-kappaB reporter activation | activation (% of control), % at 5.7 µM | hit rate 11% among 1,200 | AID 1309, 2008; in the data active = activation above about 120%;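 also: reporter induced by TNF-alpha stimulation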
# STAT1 act-2: STAT1 reporter activators, IFN-gamma induced, counter-screen for STAT3 activator project, cell-based, NIH 3T3, luciferase luminescence; shares compounds with STAT3 act-1; NIH 3T3 STAT1-luciferase reporter; activation (% of control), % at 5.7 µM; hit rate 13% among 1,200; AID 1318, 2008;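 active = activation above the solvent-only control well mean plus 3 SD, set per screening run, cut at about 120% in these data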
# Numbers stand for hits; n = inactive; x = no result given.
SMILES,APP 5'UTR act,STAT1 act-1,STAT1 inh,STAT3 act-1,NF-kB expr up,STAT3 inh,STAT3 act-2,NFkB act 2,STAT1 act-2
Cc1ccc(C2=NNC(c3ccc(Cl)cc3)=Nc3ccccc32)o1,x,n,n,n,n,n,x,x,x
CCOC(=O)N1CCN(C(=O)C(C)N(c2ccc(Oc3ccccc3)cc2)S(C)(=O)=O)CC1 (stereo unspecified),n,n,n,n,n,n,x,x,x
COc1ccccc1NC(=O)c1[nH]c(C)c(C(C)=O)c1C,n,n,n,162.3,n,n,158.1,n,n
C#CCOCCOCCOCCNc1nc(N2CCOCC2)nc(N2CCN(C(=O)[C@H](CCC(=O)O)n3cc(C(N)[C@H](C)CC)nn3)CC2)n1 (stereo partly specified),n,n,n,x,n,x,x,x,x
O=c1oc2ccccc2c(O)c1C=NCc1ccccn1,n,n,n,n,n,n,x,x,x
N#Cc1cnc(NOCc2ccc(Cl)cc2)nc1,n,n,n,n,n,n,x,x,x
O=C(Nc1nnc(C2CC2)s1)c1ccco1,n,n,n,n,n,n,x,x,x
COc1ccccc1-c1nnc(Nc2nc3c(OC)cccc3s2)o1,n,n,n,142,n,n,n,137,141
COc1ccccc1C(=O)COC(=O)c1ccccc1O,n,n,n,151,n,n,150,n,n
O=C(Cc1cccc(C(F)(F)F)c1)NCc1ccc(Cl)cc1Cl,n,n,n,n,n,n,x,x,x
Cc1ncoc1C(=O)N1CCc2c([nH]c3ccccc23)C1C1CCCCC1 (stereo unspecified),n,n,n,140,n,n,n,n,n
CCc1ccc(/C=C/C(=O)c2cc(Br)ccc(=O)c2O)cc1,n,n,n,150,n,n,136,n,n
CCOC(=O)c1cnn(-c2nc3c(C)cccc3s2)c1C,n,n,n,152,n,n,n,n,n
COc1cc2cc(/C=C/C(=O)c3ccco3)c(Cl)nc2cc1OC,n,n,n,139,n,n,n,n,n
Cc1ccc2nc(C)cc(C(=O)OCC(=O)Nc3cccnc3Cl)c2c1,n,n,n,n,n,n,x,x,x
COc1cccc(-c2nn(-c3ccccc3)cc2CN(C)Cc2c(C)nc3ccccn23)c1,n,n,n,n,n,n,x,x,x
CCOC(=O)CC(=O)CSc1nc(-c2ccc3c(c2)OCO3)cc(C(F)(F)F)c1C#N,n,n,n,140,n,n,n,n,n
N#C/C(=C\Nc1ccccc1O)c1nc2ccccc2o1,n,n,n,165,n,n,183,n,n
O=C(NCc1ccco1)c1cccn2c(=O)c3cc4ccccc4cc3nc12,n,n,n,196,n,n,162,n,n
COc1cc(C2C(C#N)=C(N)Oc3cc4c(cc32)OCO4)cc(OC)c1OC (stereo unspecified),n,n,n,147,n,n,n,162,n
COC(C#CCCN(C)C)(c1ccccc1)c1ccccc1,n,n,n,n,n,n,x,x,x
CC(=O)N1[C@H](C)C=C[C@]1(Cc1ccccc1)C(=O)O,n,n,n,n,n,n,x,x,x
Cc1n(-c2ccccc2)c2ccc(Cl)cc2[n+]1CCO,n,n,n,n,n,n,x,x,x
Cc1sc(NC(=O)c2cccs2)nc1-c1ccccc1,n,n,n,n,n,n,x,x,x
Cn1c2ccc(Cl)cc2c2nc3ccccc3nc21,x,n,n,173,n,n,173,n,131
SMILES,APP 5'UTR act,STAT1 act-1,STAT1 inh,STAT3 act-1,NF-kB expr up,STAT3 inh,STAT3 act-2,NFkB act 2,STAT1 act-2
CC1=NN(c2ccccc2)C(=O)/C1=C\c1cn(CCC#N)nc1-c1ccc(Cl)cc1,n,n,n,n,n,n,x,x,x
Cc1ccc(C(=O)Nc2ccon2)cc1S(=O)(=O)N1CCOCC1,n,n,n,n,n,n,x,x,x
O=C(Cc1c[nH]c2ccccc12)Nc1nnc(C2CC2)s1,n,n,n,137,n,n,168,n,n
CCOC(=O)c1[nH]c2ccccc2c1NC(=S)Nc1cccc(C)c1,n,n,n,162.5,n,n,154.5,n,n
COc1cccc(NC(=O)Nc2ccncc2)c1,n,n,n,n,n,n,x,x,x
CCN(CC)c1ccc(N=Nc2ncn[nH]2)cc1,n,n,n,n,n,n,x,x,x
COc1ccc(NC(=O)CN2C(=O)C(c3ccccc3)=NC23CCCCCC3)cc1,n,n,n,n,n,n,x,x,x
C#CCOc1ccc(C2C3=C(COC3=O)Nc3cc4c(cc32)OCO4)cc1OC (stereo unspecified),n,n,n,143,x,n,n,159,n
CC(NC(=O)COC(=O)C1CSC2(C)CCC(=O)N12)C12CC3CC(CC(C3)C1)C2 (stereo unspecified),n,n,n,n,n,n,x,x,x
COc1cc(/C=N/NC(=O)CC2(C)OCCCO2)ccc1OCc1ccccc1,n,n,n,n,n,n,x,x,x
Oc1cccc(C2c3[nH]c4ccccc4c3CCN2Cc2ccc3c(c2)CCO3)c1 (stereo unspecified),n,n,n,141,n,n,142,n,n
CC(C)CNC(=S)N1CCC(C(=O)c2ccc3c(c2)OCCO3)CC1,n,n,n,n,n,n,x,x,x
Cc1cc(C)c2c(N)c(-c3nc4ccccc4[nH]3)sc2n1,142.1,n,n,171.0,n,n,182.4,n,n
CCn1c(=O)c(C(=O)Nc2ccccc2C)c(O)c2ccccc21,n,n,n,140,n,n,141,n,n
Cc1ccc2nc(C(=O)O)c(C(=O)O)nc2c1,n,n,n,n,n,n,x,x,x
O=C(Nc1cccc(C(F)(F)F)c1)C(=O)N1CCCCC1,n,n,n,n,n,n,x,x,x
COc1ccccc1-c1nnc2n1N=C(c1ccc(O)c(O)c1)CS2,n,n,n,136.1,3.4,n,n,160.2,125.2
O=C(OCc1nc2ccccc2s1)C1CCN(S(=O)(=O)c2cccs2)CC1,n,n,n,144,n,n,140,123,131
Cc1cc(OCC(=O)N2CCc3ccccc3C2)c2c(-c3ccccc3)cc(=O)oc2c1,n,n,n,n,n,n,x,x,x
O=C1OCC2=C1C(c1ccc(F)cc1)c1cc3c(cc1N2)OCCO3 (stereo unspecified),n,n,n,138,n,n,n,n,n
O=C(c1ccc(-c2ccc(Cl)cc2)o1)N1CCN(c2ccc([N+](=O)[O-])cc2Cl)CC1,n,n,n,n,n,n,x,x,x
